System: U2OS
Experiment: Multiplex assay against U2OS
Assay type: toxicity, cell-based
Conditions: human
In short: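 Cells were classed with CellPathfinder machine-learning gating, first as Hoechst high-intensity objects or normal cells, then (normal cells) as healthy, pyknosed or fragmented nuclei, and finally (pyknosed cells) as mitotic or apoptotic. Staining of live cells at seeding used Hoechst33342, BioTracker Green Microtubule Cytoskeleton Dye, MitoTracker Red and Annexin V Alexa Fluor 680, with imaging on a CQ1 microscope at 37°C and 5% CO2 after compound addition. Tubulin, mitochondrial-mass and membrane-permeability phenotypes are per cents of healthy-nucleus cells.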

[1] = 12 h, 1 µM, compound concentration 1 uM, replicate 1
[2] = 12 h, 1 µM, compound concentration 1 uM, replicate 2
[3] = 12 h, 10 µM, compound concentration 10 uM, replicate 1
[4] = 12 h, 10 µM, compound concentration 10 uM, replicate 2
[5] = 24 h, 1 µM, compound concentration 1 uM, replicate 1
[6] = 24 h, 1 µM, compound concentration 1 uM, replicate 2
[7] = 24 h, 10 µM, compound concentration 10 uM, replicate 1
[8] = 24 h, 10 µM, compound concentration 10 uM, replicate 2
[9] = 48 h, 1 µM, compound concentration 1 uM, replicate 1
[10] = 48 h, 1 µM, compound concentration 1 uM, replicate 2
[11] = 48 h, 10 µM, compound concentration 10 uM, replicate 1
[12] = 48 h, 10 µM, compound concentration 10 uM, replicate 2

Cc1nc2ccc(Oc3ccc(F)cc3)cc2c(=O)n1C[C@H]1CCCN(C(C)C)C1.Cl
Population Apoptotic (%) [1]: 83%
Population Fragmented Nuclei (%) [1]: 25%
Population Healthy Nuclei (%) [1]: 64%
Population Hoechst High Intensity Objects (%) [1]: 3%
Population Membrane Permeable-Phenotype (%) [1]: 9%
Population Mitochondria Different-Phenotype (%) [1]: 3%
Population Mitotic Cells (%) [1]: 16%
Population Normal (%) [1]: 96%
Population Pyknosed Nuclei (%) [1]: 10%
Population Tubulin-Different-Phenotype (%) [1]: 7%
Total Cell Count [1]: 244
Population Apoptotic (%) [2]: 60%
Population Fragmented Nuclei (%) [2]: 14%
Population Healthy Nuclei (%) [2]: 81%
Population Hoechst High Intensity Objects (%) [2]: 1%
Population Membrane Permeable-Phenotype (%) [2]: 17%
Population Mitochondria Different-Phenotype (%) [2]: 7%
Population Mitotic Cells (%) [2]: 40%
Population Normal (%) [2]: 98%
Population Pyknosed Nuclei (%) [2]: 4%
Population Tubulin-Different-Phenotype (%) [2]: 9%
Total Cell Count [2]: 125
Population Apoptotic (%) [3]: 65%
Population Fragmented Nuclei (%) [3]: 25%
Population Healthy Nuclei (%) [3]: 59%
Population Hoechst High Intensity Objects (%) [3]: 3%
Population Membrane Permeable-Phenotype (%) [3]: 58%
Population Mitochondria Different-Phenotype (%) [3]: 61%
Population Mitotic Cells (%) [3]: 35%
Population Normal (%) [3]: 96%
Population Pyknosed Nuclei (%) [3]: 15%
Population Tubulin-Different-Phenotype (%) [3]: 63%
Total Cell Count [3]: 268
Population Apoptotic (%) [4]: 78%
Population Fragmented Nuclei (%) [4]: 24%
Population Healthy Nuclei (%) [4]: 58%
Population Hoechst High Intensity Objects (%) [4]: 4%
Population Membrane Permeable-Phenotype (%) [4]: 25%
Population Mitochondria Different-Phenotype (%) [4]: 75%
Population Mitotic Cells (%) [4]: 21%
Population Normal (%) [4]: 95%
Population Pyknosed Nuclei (%) [4]: 17%
Population Tubulin-Different-Phenotype (%) [4]: 47%
Total Cell Count [4]: 86
Population Apoptotic (%) [5]: 78%
Population Fragmented Nuclei (%) [5]: 23%
Population Healthy Nuclei (%) [5]: 65%
Population Hoechst High Intensity Objects (%) [5]: 4%
Population Membrane Permeable-Phenotype (%) [5]: 7%
Population Mitochondria Different-Phenotype (%) [5]: 5%
Population Mitotic Cells (%) [5]: 21%
Population Normal (%) [5]: 95%
Population Pyknosed Nuclei (%) [5]: 10%
Population Tubulin-Different-Phenotype (%) [5]: 4%
Total Cell Count [5]: 276
Population Apoptotic (%) [6]: 80%
Population Fragmented Nuclei (%) [6]: 21%
Population Healthy Nuclei (%) [6]: 71%
Population Hoechst High Intensity Objects (%) [6]: 2%
Population Membrane Permeable-Phenotype (%) [6]: 11%
Population Mitochondria Different-Phenotype (%) [6]: 9%
Population Mitotic Cells (%) [6]: 20%
Population Normal (%) [6]: 97%
Population Pyknosed Nuclei (%) [6]: 6%
Population Tubulin-Different-Phenotype (%) [6]: 8%
Total Cell Count [6]: 146
Population Apoptotic (%) [7]: 77%
Population Fragmented Nuclei (%) [7]: 25%
Population Healthy Nuclei (%) [7]: 57%
Population Hoechst High Intensity Objects (%) [7]: 4%
Population Membrane Permeable-Phenotype (%) [7]: 37%
Population Mitochondria Different-Phenotype (%) [7]: 63%
Population Mitotic Cells (%) [7]: 22%
Population Normal (%) [7]: 95%
Population Pyknosed Nuclei (%) [7]: 16%
Population Tubulin-Different-Phenotype (%) [7]: 47%
Total Cell Count [7]: 297
Population Apoptotic (%) [8]: 76%
Population Fragmented Nuclei (%) [8]: 22%
Population Healthy Nuclei (%) [8]: 52%
Population Hoechst High Intensity Objects (%) [8]: 6%
Population Membrane Permeable-Phenotype (%) [8]: 22%
Population Mitochondria Different-Phenotype (%) [8]: 62%
Population Mitotic Cells (%) [8]: 23%
Population Normal (%) [8]: 93%
Population Pyknosed Nuclei (%) [8]: 24%
Population Tubulin-Different-Phenotype (%) [8]: 40%
Total Cell Count [8]: 91
Population Apoptotic (%) [9]: 84%
Population Fragmented Nuclei (%) [9]: 19%
Population Healthy Nuclei (%) [9]: 69%
Population Hoechst High Intensity Objects (%) [9]: 1%
Population Membrane Permeable-Phenotype (%) [9]: 7%
Population Mitochondria Different-Phenotype (%) [9]: 5%
Population Mitotic Cells (%) [9]: 15%
Population Normal (%) [9]: 98%
Population Pyknosed Nuclei (%) [9]: 10%
Population Tubulin-Different-Phenotype (%) [9]: 4%
Total Cell Count [9]: 371
Population Apoptotic (%) [10]: 93%
Population Healthy Nuclei (%) [10]: 72%
Population Hoechst High Intensity Objects (%) [10]: 0%
Population Mitotic Cells (%) [10]: 6%
Population Normal (%) [10]: 99%
Population Pyknosed Nuclei (%) [10]: 7%
Population Tubulin-Different-Phenotype (%) [10]: 6%
Total Cell Count [10]: 213
Population Apoptotic (%) [11]: 77%
Population Fragmented Nuclei (%) [11]: 29%
Population Healthy Nuclei (%) [11]: 54%
Population Hoechst High Intensity Objects (%) [11]: 5%
Population Membrane Permeable-Phenotype (%) [11]: 29%
Population Mitochondria Different-Phenotype (%) [11]: 36%
Population Mitotic Cells (%) [11]: 22%
Population Normal (%) [11]: 94%
Population Pyknosed Nuclei (%) [11]: 16%
Population Tubulin-Different-Phenotype (%) [11]: 23%
Total Cell Count [11]: 380
Population Apoptotic (%) [12]: 88%
Population Healthy Nuclei (%) [12]: 51%
Population Hoechst High Intensity Objects (%) [12]: 8%
Population Membrane Permeable-Phenotype (%) [12]: 27%
Population Mitochondria Different-Phenotype (%) [12]: 41%
Population Mitotic Cells (%) [12]: 11%
Population Normal (%) [12]: 91%
Population Pyknosed Nuclei (%) [12]: 19%
Population Tubulin-Different-Phenotype (%) [12]: 35%
Total Cell Count [12]: 103

CSCC[C@H](NC=O)C(=O)N[C@@H](CC(C)C)C(=O)N[C@@H](Cc1ccccc1)C(=O)O
Population Apoptotic (%) [1]: 73%
Population Fragmented Nuclei (%) [1]: 29%
Population Mitochondria Different-Phenotype (%) [1]: 4%
Population Mitotic Cells (%) [1]: 26%
Total Cell Count [1]: 254
Population Apoptotic (%) [2]: 100%
Population Fragmented Nuclei (%) [2]: 17%
Population Healthy Nuclei (%) [2]: 75%
Population Mitochondria Different-Phenotype (%) [2]: 3%
Population Mitotic Cells (%) [2]: 0%
Total Cell Count [2]: 135
Population Apoptotic (%) [3]: 69%
Population Fragmented Nuclei (%) [3]: 23%
Population Healthy Nuclei (%) [3]: 70%
Population Mitochondria Different-Phenotype (%) [3]: 1%
Population Mitotic Cells (%) [3]: 30%
Total Cell Count [3]: 202
Population Apoptotic (%) [4]: 90%
Population Fragmented Nuclei (%) [4]: 16%
Population Healthy Nuclei (%) [4]: 74%
Population Membrane Permeable-Phenotype (%) [4]: 4%
Population Mitochondria Different-Phenotype (%) [4]: 2%
Total Cell Count [4]: 123
Population Apoptotic (%) [5]: 91%
Population Fragmented Nuclei (%) [5]: 24%
Population Mitochondria Different-Phenotype (%) [5]: 3%
Population Mitotic Cells (%) [5]: 8%
Total Cell Count [5]: 288
Population Apoptotic (%) [6]: 90%
Population Fragmented Nuclei (%) [6]: 17%
Population Healthy Nuclei (%) [6]: 75%
Population Mitochondria Different-Phenotype (%) [6]: 0%
Total Cell Count [6]: 147
Population Apoptotic (%) [7]: 76%
Population Fragmented Nuclei (%) [7]: 23%
Population Healthy Nuclei (%) [7]: 68%
Population Mitochondria Different-Phenotype (%) [7]: 1%
Population Mitotic Cells (%) [7]: 23%
Total Cell Count [7]: 247
Population Apoptotic (%) [8]: 100%
Population Fragmented Nuclei (%) [8]: 19%
Population Healthy Nuclei (%) [8]: 70%
Population Membrane Permeable-Phenotype (%) [8]: 8%
Population Mitochondria Different-Phenotype (%) [8]: 2%
Population Mitotic Cells (%) [8]: 0%
Total Cell Count [8]: 147
Population Fragmented Nuclei (%) [9]: 16%
Population Healthy Nuclei (%) [9]: 75%
Population Membrane Permeable-Phenotype (%) [9]: 4%
Population Mitochondria Different-Phenotype (%) [9]: 3%
Population Mitotic Cells (%) [9]: 15%
Total Cell Count [9]: 411
Population Fragmented Nuclei (%) [10]: 18%
Population Healthy Nuclei (%) [10]: 68%
Population Mitochondria Different-Phenotype (%) [10]: 1%
Population Mitotic Cells (%) [10]: 3%
Total Cell Count [10]: 202
Population Apoptotic (%) [11]: 90%
Population Fragmented Nuclei (%) [11]: 20%
Population Healthy Nuclei (%) [11]: 70%
Population Membrane Permeable-Phenotype (%) [11]: 4%
Population Mitochondria Different-Phenotype (%) [11]: 2%
Population Mitotic Cells (%) [11]: 9%
Total Cell Count [11]: 362
Population Apoptotic (%) [12]: 100%
Population Fragmented Nuclei (%) [12]: 53%
Population Healthy Nuclei (%) [12]: 25%
Population Membrane Permeable-Phenotype (%) [12]: 80%
Population Mitochondria Different-Phenotype (%) [12]: 50%
Population Mitotic Cells (%) [12]: 0%
Total Cell Count [12]: 41

Reference: ChEMBL document CHEMBL5058577, “EUbOPEN Chemogenomics Library 2 (Multiplex)” (2022)
